Data on 23 compounds can be found in ChEMBL document CHEMBL4364268, “Carvacrol prodrugs as novel antimicrobial agents” (Eur J Med Chem, 2019).

Data set [1] deals with Candida albicans. The data set can be described thus: Antifungal activity against Candida albicans after 24 hrs by EUCAST method. It counts as functional.
Data set [2] is described as follows: n-Octanol/water partition coefficient, log P of compound by HPLC analysis. Format: physicochemical.
Data set [3] is described as follows: Stability in human plasma by HPLC analysis. Format: ADME, cell-free. The method, boiled down:
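Compound stock was added to 80% human plasma (diluted with 0.02 M phosphate buffer, pH 7.4) at 37 °C. Samples taken over time were stopped with 0.01 M HCl in methanol and centrifuged 5 min at 5000 g. Supernatant was analysed by HPLC-UV at 274 nm (C18, water/ACN + 0.1% TFA, isocratic, 1 mL/min).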

The nature of data set [4]: Aqueous solubility of compound at 50 mg after 1 hr by HPLC analysis. It counts as physicochemical. The following applies: water.
The subject of data set [5] is Nakaseomyces glabratus. Briefly: Antifungal activity against Candida glabrata ATCC 2001 assessed as zone of inhibition by disc diffusion method. Format: functional. The method, boiled down:
(§1)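 Disc diffusion on potato dextrose medium with 0.8% agar against Candida strains. Fluconazole and amphotericin B served as positive controls. Inhibition zone was measured in mm.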

The test system of data set [6] is Candida albicans. The data set can be described thus: Antifungal activity against Candida albicans ATCC 10231 assessed as zone of inhibition by disc diffusion method. It counts as functional. The method, boiled down:
as §1
A general note: In agar diffusion tests the substance spreads into inoculated agar from a disc or well.

Data set [7] relates to Candida parapsilosis. Briefly: Antifungal activity against Candida parapsilosis ATCC 22019 assessed as zone of inhibition by disc diffusion method. Format: functional. The method, boiled down: as §1
In data set [8] the test system is Candida dubliniensis. Briefly: Antifungal activity against Candida dubliniensis CBS7987 assessed as zone of inhibition by disc diffusion method. It counts as functional. The method, boiled down: as §1
Data set [9] deals with Candida tropicalis. The data set can be described thus: Antifungal activity against Candida tropicalis KUEN 1025 assessed as zone of inhibition by disc diffusion method. Format: functional. The method, boiled down:
as §1

The test system of data set [10] is Blood. The data set can be described thus: Antioxidant activity in human blood assessed as total antioxidant capacity at 10 uM after 48 hrs (reference value: 6.3 +/- 0.5). Format: functional.
Data set [11] concerns Streptococcus agalactiae. Briefly: Antibacterial activity against Streptococcus agalactiae incubated for 18 to 24 hrs by CLSI-based broth microdilution method. Format: functional. Background: In broth dilution the organism is exposed to a series of concentrations in liquid medium.
Data set [12] deals with Enterococcus faecalis. The data set can be described thus: Antibacterial activity against Enterococcus faecalis incubated for 18 to 24 hrs by CLSI-based broth microdilution method. It counts as functional.
Data set [13] deals with Pseudomonas aeruginosa. The data set can be described thus: Antibacterial activity against Pseudomonas aeruginosa incubated for 18 to 24 hrs by CLSI-based broth microdilution method. Format: functional.
Data set [14] relates to Acinetobacter baumannii. The data set can be described thus: Antibacterial activity against Acinetobacter baumannii incubated for 18 to 24 hrs by CLSI-based broth microdilution method. It counts as functional.
Data set [15] concerns Streptococcus pneumoniae. Briefly: Antibacterial activity against Streptococcus pneumoniae incubated for 18 to 24 hrs by CLSI-based broth microdilution method. It counts as functional.
Data set [16] relates to Staphylococcus aureus. Briefly: Antibacterial activity against Staphylococcus aureus incubated for 18 to 24 hrs by CLSI-based broth microdilution method. It counts as functional.
The test system of data set [17] is Klebsiella pneumoniae. The data set can be described thus: Antibacterial activity against Klebsiella pneumoniae incubated for 18 to 24 hrs by CLSI-based broth microdilution method. Format: functional.
The subject of data set [18] is Streptococcus pyogenes. The data set can be described thus: Antibacterial activity against Streptococcus pyogenes incubated for 18 to 24 hrs by CLSI-based broth microdilution method. Format: functional.
In data set [19] the test system is Escherichia coli. The data set can be described thus: Antibacterial activity against Escherichia coli incubated for 18 to 24 hrs by CLSI-based broth microdilution method. It counts as functional.
For data set [20], the system named is Staphylococcus epidermidis. Briefly: Antibacterial activity against Staphylococcus epidermidis incubated for 18 to 24 hrs by CLSI-based broth microdilution method. Format: functional.

Broadly, the MIC is the lowest concentration found to suppress growth. Read a high MIC as a less susceptible organism. Broadly, the logP is a log measure of how a compound divides between an organic and an aqueous phase. Read a low logP as a more hydrophilic compound. One may read the solubility as the concentration that dissolves in the medium under given conditions. By MIC50 is commonly meant an inhibitory concentration at the 50% level, which refers to growth in some studies and to a panel of isolates in others. A low value points to greater potency. Broadly, the MIC90 is an inhibitory concentration at the 90% level, which refers to growth in some studies and to a panel of isolates in others.

Each structure is given as a SMILES string. In brackets after ≈: the same amount, converted by molar mass.

`Cc1ccc(C(C)C)cc1OC(=O)CCC(=O)N[C@@H](CCCNC(=N)N)C(=O)O` yielded an MIC in data set [1] greater than 6400 µg/mL.

Compound `Cc1ccc(C(C)C)cc1OC(=O)CCC(=O)N[C@@H](CCCCN)C(=O)O` yielded an MIC in [1] greater than 6400 µg/mL.

For `Cc1ccc(C(C)C)cc1OC(=O)CCCC(=O)NCC(=O)O`, the MIC in data set [1] is greater than 6400 µg/mL.

Take `Cc1ccc(C(C)C)cc1OC(=O)CCCC(=O)O`: the MIC in data set [1] was greater than 6400 µg/mL.

`Cc1ccc(C(C)C)cc1OC(=O)CCC(=O)NCC(=O)O` showed an MIC in data set [1] of 6400 µg/mL (≈ 20800 µM).

Compound `Cc1ccc(C(C)C)cc1OC(=O)CCCC(=O)N[C@@H](CCCNC(=N)N)C(=O)O` gave an MIC in data set [1] greater than 6400 µg/mL.

In the case of `Cc1ccc(C(C)C)cc1OC(=O)CCC(=O)N[C@@H](Cc1c[nH]cn1)C(=O)O`, the MIC in data set [1] was greater than 6400 µg/mL. In addition, the logP in data set [2] was less than 2.4.

As to `Cc1ccc(C(C)C)cc1OC(=O)CCCC(=O)N[C@@H](CCCCN)C(=O)O`, in data set [1], the MIC was greater than 6400 µg/mL.

With `CC(C)=CCC[C@@H](C)CC(=O)Oc1cc(C(C)C)ccc1C`, in data set [1], the MIC is greater than 6400 µg/mL.

Take `CC(C)=CC(=O)Oc1cc(C(C)C)ccc1C`: the MIC in data set [1] is greater than 6400 µg/mL.

`CC(C)=CCOc1cc(C(C)C)ccc1C` came in with a K in data set [3] of 0.0294 h⁻¹.

On to `Cc1ccc(C(C)C)cc1OC(=O)CCC(=O)NCCN.Cl`, for which, in data set [1], the MIC was 3200 µg/mL.

In data set [1], `Cc1ccc(C(C)C)cc1OC(=O)CCCC(=O)N[C@@H](Cc1c[nH]cn1)C(=O)O` gave an MIC greater than 6400 µg/mL. The same compound yielded a lipophilicity (logP) in [2] of less than 2.4. For the same compound, the concentration in solution in data set [4] (solubility at 1 h) was 3330 µg/mL (≈ 8300 µM).

In data set [1], `Cc1ccc(C(C)C)cc1OC(=O)CCC(=O)NCCN(C)C.Cl` registered a minimal inhibitory concentration (MIC) greater than 6400 µg/mL.

With `CC(C)=CCC/C(C)=C/COc1cc(C(C)C)ccc1C`, in data set [3], the K was found to be 0.1716 h⁻¹.

The compound `Cc1ccc(C(C)C)cc1OC(=O)CCCC(=O)NCCN.Cl` showed a minimum inhibitory concentration (MIC) in data set [1] greater than 6400 µg/mL.

In [1], `CC(C)=CCC/C(C)=C/C(=O)Oc1cc(C(C)C)ccc1C` registered an MIC greater than 6400 µg/mL.

In turn, `CC(C)=CCC/C(C)=C/CC/C(C)=C/COc1cc(C(C)C)ccc1C` returned an MIC in data set [1] greater than 6400 µg/mL.

As to `Cc1ccc(C(C)C)cc1OC(=O)CCCC(=O)NCCN(C)C.Cl`, in data set [1], the MIC was greater than 6400 µg/mL.

In the case of `C[C@@H]1[C@H](O)[C@@H](C)/C=C/C=C/C=C/C=C/C=C/C=C/C=C/[C@H](O[C@@H]2O[C@H](C)[C@@H](O)[C@H](N)[C@@H]2O)C[C@@H]2O[C@](O)(C[C@@H](O)C[C@@H](O)[C@H](O)CC[C@@H](O)C[C@@H](O)CC(=O)O[C@H]1C)C[C@H](O)[C@H]2C(=O)O` [AMPHOTERICIN B], the “inhibition zone (IZ)” value is given as 12 mm in [5]; 10 mm in data set [6]; 9 mm in data set [7]; 10 mm in [8]; 10 mm in data set [9].

Take `O=C1O[C@H]([C@@H](O)CO)C(O)=C1O` [ASCORBIC ACID]: in data set [10], the Activity came to 19.4.

`Cc1ccc(C(C)C)cc1O` [CARVACROL]: the MIC in data set [11] is 256 to 512 µg/mL (≈ 1700 to 3410 µM); in data set [1], 1250 µg/mL (≈ 8320 µM); in data set [12] it was 128 to 512 µg/mL (≈ 852 to 3410 µM); in [13], no less than 512 µg/mL; in data set [14], 64 to 256 µg/mL (≈ 426 to 1700 µM); in [15], 64 to 256 µg/mL (≈ 426 to 1700 µM). In addition, the MIC is 256 µg/mL (≈ 1700 µM) in data set [16]; 512 µg/mL (≈ 3410 µM) in [17]; 64 to 256 µg/mL (≈ 426 to 1700 µM) in data set [18]; 256 µg/mL (≈ 1700 µM) in data set [19]; 256 µg/mL (≈ 1700 µM) in data set [20]. For the same compound, the MIC50 was 256 µg/mL (≈ 1700 µM) in [11]; 256 µg/mL (≈ 1700 µM) in data set [12]; greater than 512 µg/mL in data set [13]; 128 µg/mL (≈ 852 µM) in data set [14]; 128 µg/mL (≈ 852 µM) in data set [15]; 256 µg/mL (≈ 1700 µM) in data set [16]. Besides, the MIC50 in data set [17] was determined as 512 µg/mL (≈ 3410 µM); in data set [18], 128 µg/mL (≈ 852 µM); in [19], 256 µg/mL (≈ 1700 µM); in [20], 256 µg/mL (≈ 1700 µM). The MIC90 in data set [11] was 512 µg/mL (≈ 3410 µM); in data set [12], 256 µg/mL (≈ 1700 µM); in data set [13], greater than 512 µg/mL; in data set [14], 256 µg/mL (≈ 1700 µM); in [15], 256 µg/mL (≈ 1700 µM); in [16], 256 µg/mL (≈ 1700 µM). Moreover, the MIC90 in [17] turned out to be 512 µg/mL (≈ 3410 µM); in data set [18] it was 256 µg/mL (≈ 1700 µM); in data set [19] it was 256 µg/mL (≈ 1700 µM); in data set [20], 256 µg/mL (≈ 1700 µM). In addition, the “inhibition zone (IZ)” value in [5] worked out at 8 mm; in [6], 9 mm; in data set [7] it was 7 mm; in [8], 7 mm; in data set [9] it was 10 mm. Further, the logP in data set [2] worked out at 3.5.

In [1], `OC(Cn1cncn1)(Cn1cncn1)c1ccc(F)cc1F` [FLUCONAZOLE] displayed an MIC of 250 µg/mL (≈ 816 µM).
